Assay results taken from ChEMBL document CHEMBL1131107 (J Med Chem, 1998).
pIC50: −log10 of the molar value.

Tests used:
[1] = system: NIH3T3 (Mus musculus); assay: Inhibition of Ras processing in Hras transformed NIH3T3 cells.
[2] = biological target: T1, Protein farnesyltransferase (Rattus norvegicus, UniProt Q02293+Q04631); assay: Inhibition of Farnesyltransferase from rat brain
[3] = system: NIH3T3; assay: Inhibition of Ras processing in Hras-transformed NIH3T3 cells.
[4] = biological target: T1, Protein farnesyltransferase; assay: Inhibition of Farnesyltransferase in competitive manner with respect to FPP (farnesyl diphosphate) at 0.6 uM FPP and 3.6 uM Ras peptide.; assay type: protein-complex assay
In short: (§1)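 FTase IC50 (nM) measured at varied substrate levels to test competition: FPP 0.6 or 6.0 μM and Ras C-terminal peptide 0.36 or 3.6 μM. Competition with FPP was judged from the shift in IC50 as FPP and peptide concentrations changed.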

[5] = biological target: T1, Protein farnesyltransferase; assay: Inhibition of Farnesyltransferase in competitive manner with respect to FPP (farnesyl diphosphate) at 0.6 uM FPP and 0.36 uM Ras peptide; assay type: protein-complex assay
In short: as §1

[6] = biological target: T1, Protein farnesyltransferase; assay: Inhibition of FTase in competitive manner with respect to FPP (farnesyl diphosphate) at 6.0 uM FPP and 0.36 uM Ras peptide.; assay type: protein-complex assay
In short: as §1

[7] = system: NIH3T3; assay: Inhibition of Ras processing in Hras-transformed NIH3T3 cells at 15 uM

SMILES	pIC50 [2]	pIC50 [3]	other results
CC(C(C/C=C/c1nc2ccccc2o1)c1ccc2c(c1)OCO2)N(Cc1ccc2ccccc2c1)C(=O)C1OC(C(=O)O)(C(=O)O)O[C@H]1C(=O)O (single isomer, unassigned)	8.10		pIC50 [1]: 4.77
C[C@@H]([C@H](C/C=C/c1nc2ccccc2o1)c1ccc2c(c1)OCO2)N(Cc1ccc2ccccc2c1)C(=O)[C@@H]1OC(C(=O)O)(C(=O)O)O[C@H]1C(=O)O	8.41	5.92	
CC(C(C/C=C/c1nc2ccccc2o1)c1ccc(Cl)cc1)N(Cc1ccc2ccccc2c1)C(=O)CC(CC(=O)O)C(=O)O (centres undefined)	7.55		
CC(C(Cc1ccc(Cl)cc1)c1ccc(Cl)cc1)N(C)C(=O)CC(CC(=O)O)C(=O)O (centres undefined)	< 5.00		
C[C@@H]([C@H](C/C=C/c1nc2ccccc2o1)c1ccc2c(c1)OCO2)N(Cc1ccc2ccccc2c1)C(=O)[C@@H]1OC(C(=O)O)(C(=O)O)O[C@@H]1C(=O)O	8.30	5.37	pIC50 [4]: 8.14; pIC50 [5]: 8.25; pIC50 [6]: 7.35
CC(C(C/C=C/c1nc2ccccc2o1)c1ccc2c(c1)OCO2)N(Cc1ccc2ccccc2c1)C(=O)CC(CC(=O)O)C(=O)O (centres undefined)	7.64		
C[C@@H]([C@H](C/C=C/c1nc2ccccc2o1)c1ccc2c(c1)OCO2)N(Cc1ccc2ccccc2c1)C(=O)[C@H]1OC(C(=O)O)(C(=O)O)O[C@H]1C(=O)O	8.41	5.00	
CC(C(C/C=C/c1ccc2ccccc2c1)c1ccc(Cl)cc1)N(Cc1ccc2ccccc2c1)C(=O)CC(CC(=O)O)C(=O)O (centres undefined)	7.29		
C[C@H]([C@@H](C/C=C/c1nc2ccccc2o1)c1ccc2c(c1)OCO2)N(Cc1ccc2ccccc2c1)C(=O)[C@@H]1OC(C(=O)O)(C(=O)O)O[C@@H]1C(=O)O	8.22	5.06	
C[C@@H]([C@H](C/C=C/c1nc2ccccc2o1)c1ccc2c(c1)OCO2)N(Cc1ccc2ccccc2c1)C(=O)[C@H]1OC(C(=O)[O-])(C(=O)[O-])O[C@@H]1C(=O)[O-].[Na+].[Na+].[Na+]	8.14		Inhibition [7]: 42%
